TRPC4 PAM: TRPC4 (mouse) allosteric potentiation | 310,000 tested, 0.42% active | Q9QUQ5 | HEK293 TRPC4beta/mu-opioid, DAMGO EC20, Fluo-4 Ca2+ flux; active compounds read high | AID 2227 | B-score at 10 µM;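 active means B-score of calcium response area above 5 SD of library B-scores, with initial fluorescence ratio within 5 SD of library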
Target sequence (Q9QUQ5 whole entry, looked up): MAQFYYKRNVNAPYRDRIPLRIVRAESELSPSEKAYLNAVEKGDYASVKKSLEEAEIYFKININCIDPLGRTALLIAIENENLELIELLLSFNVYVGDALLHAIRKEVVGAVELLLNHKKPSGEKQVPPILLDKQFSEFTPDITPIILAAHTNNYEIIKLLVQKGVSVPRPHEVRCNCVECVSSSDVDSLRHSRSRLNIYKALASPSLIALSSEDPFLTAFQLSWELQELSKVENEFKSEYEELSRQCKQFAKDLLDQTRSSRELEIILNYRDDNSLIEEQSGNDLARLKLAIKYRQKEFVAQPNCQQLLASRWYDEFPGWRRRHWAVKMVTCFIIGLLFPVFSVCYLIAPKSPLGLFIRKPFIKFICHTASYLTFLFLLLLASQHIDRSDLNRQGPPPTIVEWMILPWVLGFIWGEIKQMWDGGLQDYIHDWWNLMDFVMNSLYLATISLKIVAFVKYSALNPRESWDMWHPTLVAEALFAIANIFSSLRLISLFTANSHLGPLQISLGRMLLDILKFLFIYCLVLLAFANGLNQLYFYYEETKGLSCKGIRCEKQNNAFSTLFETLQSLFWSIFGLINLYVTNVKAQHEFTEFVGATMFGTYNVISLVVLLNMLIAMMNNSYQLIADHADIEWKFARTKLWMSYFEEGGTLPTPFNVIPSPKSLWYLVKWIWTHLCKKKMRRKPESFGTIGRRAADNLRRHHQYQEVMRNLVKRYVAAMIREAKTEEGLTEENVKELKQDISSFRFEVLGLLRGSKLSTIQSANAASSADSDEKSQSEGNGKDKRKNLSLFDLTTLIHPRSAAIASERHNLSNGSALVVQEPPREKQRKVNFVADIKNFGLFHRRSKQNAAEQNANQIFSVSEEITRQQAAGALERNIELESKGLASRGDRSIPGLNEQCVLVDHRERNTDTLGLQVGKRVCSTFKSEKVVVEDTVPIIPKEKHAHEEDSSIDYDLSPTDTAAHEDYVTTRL
TRPC6 act: activates the mouse TRPC6 cation channel; Q61143; B-score at 10 µM; 310,000 tested, 0.13% active; HEK293-TRPC6 membrane potential dye fluorescence; active compounds read high;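 active means B-score of the integrated fluorescence ratio above library mean plus 3 SD, and starting fluorescence ratio within library mean plus 5 SD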;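 further: higher score means more depolarization so channel activation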
TRPC4 block: inhibitors of mouse TRPC4 channel; Q9QUQ5; HEK293 TRPC4beta/mu-opioid, DAMGO-evoked Fluo4 calcium flux; active compounds read low; B-score at 10 µM; 300,000 tested, 0.39% active;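 active means B-score over 3 SD under the library average, no early fluorescence shift, positive overall ratio signal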
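System: stable TRPC4beta/mu-opioid receptor HEK293 cells; Dosing: single-point compound dosing; Measured by: Fluo4 Ca2+ flux fluorescence; Read-out basis: per-well B score of integrated baseline-normalized Fluo4 ratio.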
TRPC6 inhibitor: inhibitors of mouse TRPC6 channel. Q61143. HEK293-TRPC6, membrane potential dye, ACh-evoked depolarization; active compounds read low. AID 2553. 310,000 tested, 1.1% active. B-score at 10 µM;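 active means B-score under library mean minus 3 SD, initial fluorescence not abnormally high, positive integrated signal ratio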;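 further: B-score derived from integrated fluorescence ratio over the kinetic read; more negative B-score means stronger inhibition of depolarization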
TRPC4 agonist: opens the mouse TRPC4 cation channel | B-score at 10 µM | HEK293 TRPC4beta/mu-opioid, Fluo4 calcium fluorescence; active compounds read high | Q9QUQ5 | 310,000 tested, 0.49% active;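 active means B-score above 5 SD of library B-scores, and initial fluorescence ratio not above library mean plus 5 SD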;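 further: positive B-score marks a calcium rise read as TRPC4 activation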
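Incubation: 45 min room-temperature Fluo4 loading, 110 s read / System: HEK293 cells stably co-expressing mouse TRPC4beta and mu-opioid receptor / Signal: Fluo4 fluorescence, kinetic / Control set: buffer (low) and maximal DAMGO (high) / Measure: integrated baseline-normalised fluorescence ratio, converted to per-well B score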
TRPC4 sel inh 2: mouse TRPC4 off-target activity of TRPC6 inhibitors, second screen | shares compounds with TRPC6 inhibitor | HEK293 TRPC4/MOR, membrane potential dye fluorescence; channel activated by saturating DAMGO dose | inhibition, % at 10 µM | 920 tested, 42% active;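 active means compounds whose fluorescence signal differed from control wells by over 3 SD, either direction, in both duplicate plates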
TRPC4 spec: selectivity of TRPC6 inhibitors: effect on mouse TRPC4. shares compounds with TRPC6 inhibitor. HEK293 TRPC4/mu-opioid, membrane potential fluorescence. activity change, negative = inhibition, % at 10 µM. 920 tested, 61% active. AID 2777;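 active means rise or fall in signal beyond 3 SD of buffer-only wells in both replicate plates, either sign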;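 further: integrated kinetic ratio of fluorescence range over baseline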
HEK293 MPD ctr 2-1: parental HEK293 nonspecific activity of TRPC6 inhibitors, second screen | signal change vs control, % at 10 µM | 920 tested, 31% active | AID 2779 | parental HEK293 membrane potential dye fluorescence; maximal acetylcholine challenge after compound addition | shares compounds with TRPC6 inhibitor;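 active means membrane potential signal moving either way by over 3 SD of the maximum-effect control, in both duplicate plates, meaning non-specific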
HEK293 MPD ctr-1: parental HEK293 nonspecific activity of TRPC6 inhibitors; shares compounds with TRPC6 inhibitor; parental HEK293 membrane potential dye fluorescence; membrane potential signal change, % at 10 µM; 920 tested, 60% active;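 active means membrane potential signal shifting up or down by more than 3 SD of buffer-only wells, on both duplicate plates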
HEK293 MPD ctr-2: parental HEK293 nonspecific activity of TRPC6 modulators | AID 488924 | membrane potential dye fluorescence | shares compounds with TRPC6 inhibitor | membrane potential signal change, % at 10 µM | 2,400 tested, 51% active;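 active means membrane potential signal moves up or down beyond 5 SD from buffer-only wells, on both duplicate plates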
HEK293 MPD ctr 2-2: second check of TRPC6 modulator effects in parental HEK293 cells. shares compounds with TRPC6 inhibitor. membrane potential dye fluorescence; after compound, maximal acetylcholine stimulation. inhibition, % at 10 µM. 2,400 tested, 14% active;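 active means membrane potential signal drops by more than 5 SD from the mean control signal, in both duplicate plates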
TRPC4/MOR mod: selectivity of TRPC6 modulators against mouse TRPC4; shares compounds with TRPC6 inhibitor; percent change from control (negative = decrease, positive = increase), % at 10 µM; HEK293 TRPC4/mu-opioid, membrane potential fluorescence; 2,400 tested, 69% active;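 active means membrane potential signal moved up or down beyond 5 SD of buffer control wells, in both duplicate plates, actives on both sides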
TRPC4/MOR inh 2: second selectivity test of TRPC6 modulators against mouse TRPC4; shares compounds with TRPC6 inhibitor; HEK293 TRPC4/mu-opioid, membrane potential dye fluorescence; stimulated with maximal-effect DAMGO; inhibition, % at 10 µM; 2,400 tested, 55% active;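 active means drop in membrane potential signal beyond 5 SD of the control wells in both duplicate plates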;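 further: TRPC4 counter screen for TRPC6 hits run under conditions tuned for TRPC6 not TRPC4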
TRPC6 inh conf: mouse TRPC6 inhibitor confirmation; inhibition, % at 10 µM; 3,300 tested, 43% active; HEK293-TRPC6, membrane potential dye, ACh-evoked depolarization; shares compounds with TRPC6 inhibitor; AID 488960;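 active means fluorescence ratio falls more than 5 SD below the full-stimulation control mean, in both duplicate runs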;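 further: integrated fluorescence ratio of peak minus minimum over baseline after agonist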
TRPC6 act confirm: mouse TRPC6 activator confirmation | 2,800 tested, 11% active | activation, % at 10 µM | shares compounds with TRPC6 inhibitor | HEK293-TRPC6 membrane potential dye fluorescence, FDSS | AID 488961;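 active means ratio signal rise beyond 5 SD above unstimulated control wells' mean, seen in both duplicate runs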
Numbers stand for hits; . = inactive; / = no result given; + = active, no number; ! = not confirmed by another sample. A selection: hits, their analogues and other compounds. The true share with any hit is near 2.3%.

SMILES | TRPC4 PAM | TRPC6 act | TRPC4 block | TRPC6 inhibitor | TRPC4 agonist | HEK293 MPD ctr-2 | HEK293 MPD ctr 2-2 | TRPC4/MOR mod | TRPC4/MOR inh 2 | TRPC6 inh conf | TRPC6 act confirm | others
CN1CCCC1CCNc1ccc2c(=O)c3ccccc3oc2c1 (centres undefined) | . | . | . | -9.54 | . | / | / | / | / | . | . | TRPC4 sel inh 2=73.5%;TRPC4 spec=-10.0%;HEK293 MPD ctr 2-1=.;HEK293 MPD ctr-1=.
CC(=O)N(c1ccc(Cl)cc1)c1cn(C(C)=O)c2ccccc12 | . | . | . | . | . | / | / | / | / | / | /
CCCCCOc1ccc(Br)cc1CSC(=N)N | . | . | . | -6.4 | . | 135% | . | 24% | 76% | . | /
Cc1cc(N2CCN(C)CC2)n2nc(-c3ccc(Cl)cc3)nc2n1 | . | . | . | -6.9 | . | -310% | 96% | -28% | 53% | 66% | .
COc1cccc(NC(=O)C(NC2CCCC2)c2ccccc2)c1 (centres undefined) | . | . | . | -9.6 | . | / | / | / | / | . | / | TRPC4 sel inh 2=.;TRPC4 spec=12%;HEK293 MPD ctr 2-1=245%;HEK293 MPD ctr-1=9.7%
CC(=O)N/C(=N\c1nc(C)cc(C)n1)Nc1ccc2ccccc2c1 | . | . | . | . | . | / | / | / | / | / | /
OC1CCN(Cc2cccc3ccccc23)CC1 | . | . | . | . | . | / | / | / | / | / | /
CC(/C=C/c1ccccc1)=N/NC(=O)c1cccc(Br)c1 | . | . | . | . | . | / | / | / | / | / | /
O=C(c1ccc(Cl)c(S(=O)(=O)N2CCOCC2)c1)N(c1ccccn1)C1CCCCC1 | . | . | . | -5.96 | . | 170.5% | . | 30.5% | . | . | /
CN1CCN(c2nc3c(c(=O)[nH]c(=O)n3C)n2CCSc2nnnn2-c2ccccc2)CC1 | . | . | . | -8.5 | . | -236% | . | -27% | 62% | 60% | .
CN(C)CCCN(C(=O)c1cc2ccccc2oc1=O)c1nc2ccc(F)cc2s1 | . | . | . | . | . | / | / | / | / | / | /
CC1=NN(c2ccccc2)C(=O)/C1=C/C=C/c1ccc(N(C)C)cc1 | . | . | . | -12 | . | / | / | / | / | 81% | . | TRPC4 sel inh 2=74%;TRPC4 spec=-14%;HEK293 MPD ctr 2-1=.;HEK293 MPD ctr-1=-140%
CCOC(=O)c1ccccc1NC(=O)c1c(F)c(F)c(F)c(F)c1F | . | . | . | -6.2 | . | . | . | . | . | . | .
CN(C)CCCN1c2ccccc2Sc2ccc(Cl)cc21 | . | . | . | -5.6! | . | . | . | 7.5% | 78% | 60% | .
Cc1cccnc1NC(=O)c1c(O)c2ccccc2n(C)c1=O | . | . | . | -6.92 | . | / | / | / | / | . | . | TRPC4 sel inh 2=.;TRPC4 spec=-13.0%;HEK293 MPD ctr 2-1=.;HEK293 MPD ctr-1=-144.5%
Cc1c(C)n(Cc2ccccc2)c2ccc(C(=O)OCCCN(C)C)cc12 | . | . | . | -8.51 | . | / | / | / | / | 74.5% | . | TRPC4 sel inh 2=33.5%;TRPC4 spec=.;HEK293 MPD ctr 2-1=.;HEK293 MPD ctr-1=.
Cc1ccc(C(=O)N2CCN(S(=O)(=O)c3ccc(C)cc3)CC2)cc1 | . | . | . | -5.1 | . | . | . | . | . | 79% | /
Nc1ccc(/C=C/C(=O)c2cccs2)cc1 | . | 81 | . | . | 92 | + | + | 291% | 76% | / | 543%
CCc1cc(=O)oc2c(C)c(OC(C)C(=O)NCCCn3ccnc3)ccc12 (centres undefined) | . | . | . | . | . | / | / | / | / | / | /
O=C(Cc1ccc(Br)cc1)Nc1ccccc1Sc1ccccc1 | . | . | . | . | . | / | / | / | / | / | /
CCCCOC(=O)/C(=C/c1cn(C)c2ccccc12)NC(=O)c1ccc(OC)cc1 | . | . | . | . | . | / | / | / | / | / | /
O=C(NCCNC(=O)c1ccc(Cl)cc1Cl)c1ccco1 | . | . | . | . | . | / | / | / | / | / | /
COc1ccc(C(=O)NCc2cnn(C)c2C)cc1OC1CCN(C(C)C)CC1 | . | . | . | . | . | / | / | / | / | / | /
CCCCCC(=O)NNC(=S)NC(=O)c1ccccc1[N+](=O)[O-] | . | . | . | . | . | / | / | / | / | / | /
Cc1cccc(NC(=O)CSc2nc3nc(C)cc(C)c3c(=O)[nH]2)c1 | . | . | . | -6.9 | . | / | / | / | / | . | . | TRPC4 sel inh 2=.;TRPC4 spec=.;HEK293 MPD ctr 2-1=.;HEK293 MPD ctr-1=.
SMILES | TRPC4 PAM | TRPC6 act | TRPC4 block | TRPC6 inhibitor | TRPC4 agonist | HEK293 MPD ctr-2 | HEK293 MPD ctr 2-2 | TRPC4/MOR mod | TRPC4/MOR inh 2 | TRPC6 inh conf | TRPC6 act confirm | others
Cc1cc(C)n(-c2nnc(C)n2/N=C/c2ccccc2OCc2ccccc2Cl)n1 | . | 13 | . | . | . | 474% | . | 85% | . | . | 116%
CCOC(=O)c1c(-c2ccccc2)oc2ccc(OCC(O)CN(C)C)cc12 (centres undefined) | . | . | . | . | . | / | / | / | / | / | /
Cc1cc(C)cc(CN2C(=O)NC3(CCCCCC3)C2=O)c1 | . | . | . | . | . | / | / | / | / | / | /
CCN(CC)CCCCNc1ncc2cc(-c3cc(OC)cc(OC)c3)c(NC(=O)NC(C)(C)C)nc2n1 | . | . | . | -5.55 | . | . | . | . | 43.0% | 54.5% | .
CC(=O)Oc1ccc(C(=O)Nc2ccccc2C(=O)Nc2ccc(C(=O)O)cc2)cc1 | . | . | . | . | . | / | / | / | / | / | /
C=CC[C@@H]1C=C[C@H](O/N=C/c2ccc(C(=O)N3[C@H](c4ccc(C)cc4)[C@@H](C)CC[C@H]3C(=O)OC)cc2)[C@@H](CO)O1 | . | . | . | . | . | / | / | / | / | / | /
COc1cccc(NC(=O)c2cc(-c3ccc(OC)cc3OC)nc3ccccc23)c1 | . | . | . | -5.12 | . | + | 73.0% | -94.0% | 66.5% | 53.5% | .
CCOC(=O)c1cnc2ccc(C)cc2c1NCCN1CCOCC1 | . | . | . | -5.1 | . | . | . | 15% | 34% | 42% | .
Cc1ccc(SCC(=O)NNC(=O)c2ccccc2)cc1C | . | . | . | . | . | / | / | / | / | / | /
CCC(C)NC(=O)CCn1c(=O)c2cccn2c2ccc(F)cc21 (centres undefined) | . | . | . | . | . | / | / | / | / | / | /
Cc1ccc2nc3ccc(N4CCCC4)nn3c(=O)c2c1 | . | . | . | -6.9 | . | / | / | / | / | . | . | TRPC4 sel inh 2=.;TRPC4 spec=-25%;HEK293 MPD ctr 2-1=42%;HEK293 MPD ctr-1=-324%
